Measurements as given in ChEMBL document CHEMBL1240531, “Effects of conformational restriction of 2-amino-3-benzoylthiophenes on A(1) adenosine receptor modulation” (J Med Chem, 2010).

How the values were obtained:
[1] = molecular target: T1, Adenosine receptor A1 (Homo sapiens) (UniProt P30542); assay: Allosteric enhancement of human adenosine A1 receptor expressed in CHO FlpIn cells assessed as potentiation of N(6)-(R-phenylisopropyl)adenosine-induced ERK1/2 phosphorylation at 3 uM relative to N(6)-(R-phenylisopropyl)adenosine; assay type: cell-based
T1 sequence (whole entry): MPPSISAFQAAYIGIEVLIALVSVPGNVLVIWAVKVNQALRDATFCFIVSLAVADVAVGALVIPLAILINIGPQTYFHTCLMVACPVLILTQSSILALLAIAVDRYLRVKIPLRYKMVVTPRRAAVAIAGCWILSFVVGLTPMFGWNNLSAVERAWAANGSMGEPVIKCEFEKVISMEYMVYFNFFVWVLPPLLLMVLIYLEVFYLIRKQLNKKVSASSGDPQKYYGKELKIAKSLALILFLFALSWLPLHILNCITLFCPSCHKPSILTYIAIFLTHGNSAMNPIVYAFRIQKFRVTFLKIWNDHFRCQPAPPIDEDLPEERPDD

Adenosine receptor A1 = molecular target: T2, Adenosine receptor A1 (Homo sapiens, UniProt P30542); assay: Antagonist activity at human adenosine A1 receptor expressed in CHO FlpIn cells assessed as inhibition of N(6)-(R-phenylisopropyl)adenosine-induced ERK1/2 phosphorylation; assay type: functional, cell-based; conditions: read-out: pA2 (converted)
T2 sequence (P30542 whole entry): T1 sequence (whole entry)
How it was run: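 Human A1AR FlpIn-CHO cells were pretreated with 1 U/mL adenosine deaminase for 30 min, then with test ligand over a concentration range for 30 min at 37 °C. R-PIA was then added for 5 min stimulation. Lysates were assayed for phospho-ERK1/2 by AlphaScreen SureFire. Response was expressed as percent of the 6 min 3% FBS response. Three experiments in triplicate, mean ± SEM. Curves were fitted globally to a competitive or allosteric model.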

[2] = molecular target: T1, Adenosine receptor A1 (Homo sapiens); assay: Allosteric enhancement of human adenosine A1 receptor expressed in CHO FlpIn cells assessed as potentiation of N(6)-(R-phenylisopropyl)adenosine-induced ERK1/2 phosphorylation at 10 uM relative to N(6)-(R-phenylisopropyl)adenosine; assay type: cell-based
[3] = molecular target: T1, Adenosine receptor A1 (Homo sapiens); assay: Allosteric enhancement of human adenosine A1 receptor expressed in CHO FlpIn cells assessed as increase of ERK1/2 phosphorylation at 3 to 10 uM relative to N(6)-(R-phenylisopropyl)adenosine; assay type: cell-based
[4] = molecular target: T3, Adenosine receptor A1 (Rattus norvegicus) (UniProt P25099); assay: Allosteric enhancement of human adenosine A1 receptor in rat brain membranes assessed as increase of [3H]N6-cyclohexyladenosine binding at 100 uM relative to control; assay type: cell membranes
T3 sequence (whole entry): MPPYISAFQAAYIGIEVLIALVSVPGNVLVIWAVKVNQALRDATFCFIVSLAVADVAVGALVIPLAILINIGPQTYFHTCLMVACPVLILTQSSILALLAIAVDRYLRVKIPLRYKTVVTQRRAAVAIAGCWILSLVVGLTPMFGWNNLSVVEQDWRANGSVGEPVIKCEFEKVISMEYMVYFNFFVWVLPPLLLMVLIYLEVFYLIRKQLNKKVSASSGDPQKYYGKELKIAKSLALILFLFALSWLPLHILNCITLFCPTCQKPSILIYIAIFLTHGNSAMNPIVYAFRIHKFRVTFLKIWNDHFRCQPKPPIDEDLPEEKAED

SMILES | Activity [1] [%] | Kb (Adenosine receptor A1) [nM] | Activity [2] [%] | Activity [3] [%] | Activity [4] [%]
Nc1sc(-c2cncnc2)c2c1C(=O)c1ccccc1-2 | 19 | 646 | 7 | 5 | –
Nc1sc(-c2ccc(C(=O)O)cc2)c2c1C(=O)c1ccccc1-2 | 19 | – | 7 | 5 | –
CN(C)c1ccc(-c2sc(N)c3c2-c2ccccc2C3=O)cc1 | 48 | – | 32 | 5 | –
CN(C)c1ccc(-c2cc(C(=O)c3ccccc3)c(N)s2)cc1 | 50 | – | 29 | 5 | –
Nc1scc2c1C(=O)c1c(Cl)cccc1-2 | 45 | – | 38 | 5 | –
Nc1sc(-c2cncnc2)cc1C(=O)c1ccccc1 | 18 | – | 2 | 5 | –
Nc1sccc1C(=O)c1ccccc1 | 48 | – | 30 | 5 | 59
Nc1sc(-c2ccc(C(=O)O)cc2)cc1C(=O)c1ccc(Cl)cc1 | 27 | – | 29 | 5 | –
Nc1sc2c(c1C(=O)c1ccc(Cl)cc1)-c1cccc(C(F)(F)F)c1C2 | 65 | – | 73 | 5 | –
Nc1sc2c(c1C(=O)c1ccc(Cl)cc1)-c1ccccc1C2 | 81 | – | 84 | 20 | –
Nc1sc(-c2ccccc2)cc1C(=O)c1ccc(Cl)cc1 | 46 | – | 16 | 5 | –
Nc1sc(-c2ccccc2)c2c1C(=O)c1ccccc1-2 | 19 | – | 3 | 5 | –
Nc1cccc2c1C(=O)c1ccccc1-2 | – | – | – | – | 122
Nc1sc2c(c1C(=O)c1ccccc1)-c1ccccc1C2 | 23 | – | 9 | 5 | –
Nc1sc(-c2ccncc2)cc1C(=O)c1ccccc1 | 23 | – | 17 | 5 | –
Nc1sc2c(c1C(=O)c1ccccc1)-c1cc(C(F)(F)F)ccc1C2 | 52 | – | 38 | 5 | –

SMILES | Activity [1] [%] | Kb (Adenosine receptor A1) [nM] | Activity [2] [%] | Activity [3] [%] | Activity [4] [%]
Nc1scc2c1C(=O)c1ccc(Cl)cc1-2 | 56 | – | 29 | 20 | –
Nc1sc(-c2ccncc2)cc1C(=O)c1ccc(Cl)cc1 | 44 | – | 17 | 5 | –
COc1ccc(-c2sc(N)c3c2-c2ccccc2C3=O)cc1 | 37 | – | 18 | 5 | –
Nc1scc2c1C(=O)c1ccccc1-2 | 45 | – | 27 | 5 | –
COc1ccc(-c2cc(C(=O)c3ccccc3)c(N)s2)cc1 | 31 | – | 14 | 5 | –
COc1ccc(-c2cc(C(=O)c3ccc(Cl)cc3)c(N)s2)cc1 | 51 | – | 29 | 5 | –
Nc1sc2c(c1C(=O)c1ccc(Cl)cc1)-c1cc(C(F)(F)F)ccc1C2 | 62 | – | 73 | 5 | –
CN(C)c1ccc(-c2cc(C(=O)c3ccc(Cl)cc3)c(N)s2)cc1 | 56 | – | 41 | 5 | –
Nc1sc2c(c1C(=O)c1ccccc1)-c1cccc(C(F)(F)F)c1C2 | 56 | – | 49 | 5 | –
Nc1sc(-c2ccc(C(=O)O)cc2)cc1C(=O)c1ccccc1 | 51 | – | 27 | 5 | –
Nc1sc(-c2ccncc2)c2c1C(=O)c1ccccc1-2 | 28 | – | 17 | 5 | –
Nc1sc(-c2cncnc2)cc1C(=O)c1ccc(Cl)cc1 | 7 | 145 | 4 | 5 | –
Nc1sccc1C(=O)c1ccc(Cl)cc1 | 50 | – | 40 | 5 | –
Nc1ccccc1C(=O)c1ccccc1 | – | – | – | – | 34
Nc1sc(-c2ccccc2)cc1C(=O)c1ccccc1 | 12 | 209 | 1 | 5 | –
